Data taken from ChEMBL document CHEMBL3407386, “Design, synthesis, and biological evaluation of tetrazole analogs of Cl-amidine as protein arginine deiminase inhibitors” (J Med Chem, 2015).
One block for each molecule: values may come before it. Calls of active or inactive are those of the source. No cut-off for these calls is given here.

Assays:
[1] = target: Protein-arginine deiminase type-4 (Homo sapiens) (UniProt Q9UM07); experiment: Inhibition of PAD4 (unknown origin) using N-alpha-benzoyl-L-arginine ethyl ester as substrate assessed as citrulline production after 15 mins by COLDER assay
Protein-arginine deiminase type-4 (Homo sapiens), sequence (Q9UM07 whole entry): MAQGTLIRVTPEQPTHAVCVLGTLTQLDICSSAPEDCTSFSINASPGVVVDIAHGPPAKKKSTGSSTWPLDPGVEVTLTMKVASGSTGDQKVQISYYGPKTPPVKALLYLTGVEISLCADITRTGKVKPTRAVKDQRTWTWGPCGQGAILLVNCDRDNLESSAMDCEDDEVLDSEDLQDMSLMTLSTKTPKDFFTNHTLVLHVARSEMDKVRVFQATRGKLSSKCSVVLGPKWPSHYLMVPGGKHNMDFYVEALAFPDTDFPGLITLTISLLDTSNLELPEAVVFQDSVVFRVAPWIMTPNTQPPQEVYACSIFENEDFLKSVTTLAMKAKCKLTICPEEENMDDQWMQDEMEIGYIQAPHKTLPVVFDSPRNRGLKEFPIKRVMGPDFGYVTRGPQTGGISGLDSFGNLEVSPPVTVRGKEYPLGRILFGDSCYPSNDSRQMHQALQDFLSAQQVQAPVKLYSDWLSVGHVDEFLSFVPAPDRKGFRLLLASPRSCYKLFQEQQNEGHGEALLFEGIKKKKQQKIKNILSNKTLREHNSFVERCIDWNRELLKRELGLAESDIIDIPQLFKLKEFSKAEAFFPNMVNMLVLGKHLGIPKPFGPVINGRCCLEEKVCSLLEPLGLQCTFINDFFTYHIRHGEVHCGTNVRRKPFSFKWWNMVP

[2] = system: U2OS; experiment: Antiproliferative activity against human U2OS cells expressing PAD4 assessed as cell viability at 20 uM after 72 hrs by XTT assay; type: functional
Procedure, shortened: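 U2OS cells were treated the next day at 20 μM final for 72 h, with DMSO and Triton X-100 as controls. Viability was read by XTT absorbance at 475 nm.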

[3] = target: Protein-arginine deiminase type-4 (Mus musculus) (UniProt Q9Z183); experiment: Inhibition of PAD4 in C57BL/6 mouse bone marrow neutrophils assessed as inhibition of PMA-stimulated neutrophil extracellular trap formation at 2 to 200 uM preincubated for 30 mins followed by PMA stimulation measured after 3 to 4 hrs by […]
Protein-arginine deiminase type-4 (Mus musculus), sequence (Q9Z183 whole entry): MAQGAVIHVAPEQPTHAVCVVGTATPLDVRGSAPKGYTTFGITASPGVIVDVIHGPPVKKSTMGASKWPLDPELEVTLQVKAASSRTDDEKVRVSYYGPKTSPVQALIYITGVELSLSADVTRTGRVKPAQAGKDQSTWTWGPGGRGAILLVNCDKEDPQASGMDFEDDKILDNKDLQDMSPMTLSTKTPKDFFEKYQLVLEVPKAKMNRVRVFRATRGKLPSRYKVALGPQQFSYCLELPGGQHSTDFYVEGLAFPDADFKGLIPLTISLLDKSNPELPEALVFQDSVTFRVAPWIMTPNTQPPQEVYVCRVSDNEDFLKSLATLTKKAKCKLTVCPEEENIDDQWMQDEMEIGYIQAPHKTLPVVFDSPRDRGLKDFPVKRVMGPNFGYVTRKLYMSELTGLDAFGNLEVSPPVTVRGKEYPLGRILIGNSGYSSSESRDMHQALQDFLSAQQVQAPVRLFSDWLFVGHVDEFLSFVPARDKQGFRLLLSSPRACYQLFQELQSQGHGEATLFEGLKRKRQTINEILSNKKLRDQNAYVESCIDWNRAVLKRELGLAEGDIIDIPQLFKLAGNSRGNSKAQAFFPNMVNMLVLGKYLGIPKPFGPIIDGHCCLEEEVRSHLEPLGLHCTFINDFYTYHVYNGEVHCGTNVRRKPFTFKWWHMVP
Procedure, shortened: (§1)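 C57BL/6 bone-marrow neutrophils were isolated on a Percoll gradient (69–78% interface, >95% Ly-6G+) and seeded at 1.5 × 10^5 on poly-L-lysine coverslips. They were pretreated for 30 min in Locke's solution, then given 100 nM PMA for 3–4 h, PFA-fixed, and stained with Hoechst and anti-myeloperoxidase. NETs (decondensed MPO+ nuclei) were counted blind over ≥5 fields as % of total cells.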

[4] = target: Protein-arginine deiminase type-4 (Homo sapiens) (UniProt Q9UM07); experiment: Ratio of Kinact to Ki for PAD4 (unknown origin) using N-alpha-benzoyl-L-arginine ethyl ester as substrate assessed as citrulline production after 15 mins by COLDER assay
[5] = organism: Homo sapiens; experiment: Selectivity ratio for PAD1 (unknown origin) over PAD3 (unknown origin)
[6] = target: T1, Protein-arginine deiminase type-1 (Homo sapiens) (UniProt Q9ULC6); experiment: Ratio of Kinact to Ki for PAD1 (unknown origin) using N-alpha-benzoyl-L-arginine ethyl ester as substrate assessed as citrulline production after 15 mins by COLDER assay
T1 sequence (whole entry): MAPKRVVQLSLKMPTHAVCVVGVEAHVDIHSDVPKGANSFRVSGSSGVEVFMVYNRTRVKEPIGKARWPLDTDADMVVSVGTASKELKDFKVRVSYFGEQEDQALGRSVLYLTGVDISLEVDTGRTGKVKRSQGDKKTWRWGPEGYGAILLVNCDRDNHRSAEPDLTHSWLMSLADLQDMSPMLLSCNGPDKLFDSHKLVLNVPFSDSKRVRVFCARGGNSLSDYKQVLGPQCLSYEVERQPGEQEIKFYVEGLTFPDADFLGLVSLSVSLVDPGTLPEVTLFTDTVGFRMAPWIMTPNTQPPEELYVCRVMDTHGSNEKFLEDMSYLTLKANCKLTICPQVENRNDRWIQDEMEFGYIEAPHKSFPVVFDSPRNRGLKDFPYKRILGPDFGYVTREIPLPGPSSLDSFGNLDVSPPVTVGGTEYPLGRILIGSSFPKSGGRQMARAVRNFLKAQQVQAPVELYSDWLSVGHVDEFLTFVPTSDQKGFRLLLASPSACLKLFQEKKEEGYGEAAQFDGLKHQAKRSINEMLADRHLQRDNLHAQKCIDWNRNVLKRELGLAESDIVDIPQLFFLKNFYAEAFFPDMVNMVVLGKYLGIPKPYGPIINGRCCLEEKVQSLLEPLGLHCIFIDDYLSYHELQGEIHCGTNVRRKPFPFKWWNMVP

[7] = organism: Homo sapiens; experiment: Selectivity ratio for PAD1 (unknown origin) over PAD2 (unknown origin)
[8] = Cytotoxicity against human neutrophils assessed as cell viability after 4 hrs by XTT assay; type: cell-based; conditions: Neutrophil
Procedure, shortened: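 Freshly isolated human neutrophils in RPMI 1640 with 10% FBS were seeded at 40 000 cells/well on poly-L-lysine and allowed to adhere for 1 h. They were exposed to compound at 1–500 μM for 4 h, and viability was read by XTT.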

[9] = system: U2OS; experiment: Antiproliferative activity against human U2OS cells expressing PAD4 assessed as cell viability after 72 hrs by XTT assay; type: functional, cell-based
Procedure, shortened: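 U2OS human osteosarcoma cells were plated and treated the next day with an eight-point concentration series for 72 h. Viability was read by XTT at 475 nm. EC50 was fitted to a dose–response equation with range (uninhibited minus background) and slope factor.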

[10] = system: Liver; experiment: Metabolic stability in mouse liver microsomes; type: ADME
[11] = target: T1, Protein-arginine deiminase type-1 (Homo sapiens); experiment: Inhibition of PAD1 (unknown origin) using N-alpha-benzoyl-L-arginine ethyl ester as substrate assessed as citrulline production after 15 mins by COLDER assay
[12] = target: Protein-arginine deiminase type-2 (Homo sapiens) (UniProt Q9Y2J8); experiment: Inhibition of PAD2 (unknown origin) using N-alpha-benzoyl-L-arginine ethyl ester as substrate assessed as citrulline production after 15 mins by COLDER assay
Protein-arginine deiminase type-2 (Homo sapiens), sequence (Q9Y2J8 whole entry): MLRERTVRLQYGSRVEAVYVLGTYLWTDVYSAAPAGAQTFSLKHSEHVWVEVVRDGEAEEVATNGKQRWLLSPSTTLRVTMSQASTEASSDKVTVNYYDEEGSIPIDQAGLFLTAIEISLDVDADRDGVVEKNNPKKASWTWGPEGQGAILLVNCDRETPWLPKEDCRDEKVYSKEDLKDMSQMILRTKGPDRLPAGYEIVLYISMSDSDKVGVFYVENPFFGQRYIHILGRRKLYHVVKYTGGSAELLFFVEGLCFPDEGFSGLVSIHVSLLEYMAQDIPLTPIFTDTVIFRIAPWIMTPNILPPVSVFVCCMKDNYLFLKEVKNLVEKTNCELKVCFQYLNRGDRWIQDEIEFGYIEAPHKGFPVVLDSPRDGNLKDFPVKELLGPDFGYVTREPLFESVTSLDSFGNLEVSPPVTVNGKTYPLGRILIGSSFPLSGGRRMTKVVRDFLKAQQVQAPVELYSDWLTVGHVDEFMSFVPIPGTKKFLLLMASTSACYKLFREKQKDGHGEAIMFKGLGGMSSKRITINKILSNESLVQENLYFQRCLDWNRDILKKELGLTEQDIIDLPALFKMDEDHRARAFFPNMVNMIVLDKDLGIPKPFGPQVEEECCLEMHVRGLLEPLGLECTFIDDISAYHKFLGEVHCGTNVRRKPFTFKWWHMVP

[13] = target: Protein-arginine deiminase type-4 (Mus musculus) (UniProt Q9Z183); experiment: Inhibition of PAD4 in C57BL/6 mouse bone marrow neutrophils assessed as inhibition of PMA-stimulated neutrophil extracellular trap formation at […] preincubated for 30 mins followed by PMA stimulation measured after 3 to 4 hrs by […]; procedure, shortened: as §1

Structure (SMILES): N=C(CF)NCCC[C@H](NC(=O)c1ccccc1)C(N)=O
- inhibition [1]: inactive

Structure (SMILES): N=C(CCl)NCCC[C@H](NC(=O)c1ccc(-c2ccccc2)cc1)c1nn[nH]n1
- Activity [2]: inactive

Structure (SMILES): CC(C)(C)n1nnc([C@H](CCCNC(=N)CCl)NC(=O)c2ccccc2)n1
- Activity [2]: inactive

Structure (SMILES): N=C(CCl)NCCC[C@H](NC(=O)c1ccccc1)c1nn[nH]n1
- Activity [2]: inactive

Structure (SMILES): CC(C)(C)n1nnc([C@H](CCCNC(=N)CF)NC(=O)c2ccccc2)n1
- inhibition [1]: inactive
- Activity [2]: inactive

Structure (SMILES): CC(C)(C)n1nnc([C@H](CCCNC(=N)CF)NC(=O)c2ccc(-c3ccccc3)cc2)n1
- inhibition [1]: inactive
- Stability [10]: Stable
- EC50 [9]: 45 µM
- viability at 20 µM ([2]; read-out: Activity): > 50%

Further lines, with some results ahead:

- inhibition [3]: Active
Structure (SMILES): N=C(CCl)NCCC[C@H](NC(=O)c1ccccc1)C(N)=O

- inhibition [1]: inactive
Structure (SMILES): N=C(CF)NCCC[C@H](NC(=O)c1ccc(-c2ccccc2)cc1)c1nn[nH]n1
- Activity [2]: inactive

- Ratio [4]: 159000 M⁻¹ min⁻¹
- Selectivity ratio [5]: 15
- Ratio [6]: 82000 M⁻¹ min⁻¹
- Selectivity ratio [7]: 15
Structure (SMILES): N=C(CCl)NCCC[C@H](NC(=O)c1ccccc1C(=O)O)c1nn[nH]n1
- Activity [2]: inactive

- inhibition [1]: inactive
- EC50 [9]: 10 µM
Structure (SMILES): CC(C)(C)n1nnc([C@H](CCCNC(=N)CCl)NC(=O)c2ccc(-c3ccccc3)cc2)n1
- EC50 [8]: 31 µM

- inhibition [1]: inactive
Structure (SMILES): N=C(CF)NCCC[C@H](NC(=O)c1ccccc1)c1nn[nH]n1
- Activity [2]: inactive

- inhibition [1]: inactive
- Stability [10]: Stable
- Selectivity ratio [5]: 20
- inhibition [11]: Active
- Selectivity ratio [7]: 20
Structure (SMILES): N=C(CF)NCCC[C@H](NC(=O)c1ccccc1C(=O)O)c1nn[nH]n1
- Activity [2]: inactive

- inhibition [12]: Active
- inhibition [1]: inactive
- Stability [10]: Stable
Structure (SMILES): CC(C)(C)n1nnc([C@H](CCCNC(=N)CF)NC(=O)c2ccccc2C(=O)O)n1
- Activity [2]: inactive

- inhibition [13]: Active
- Stability [10]: Stable
Structure (SMILES): CC(C)(C)n1nnc([C@H](CCCNC(=N)CCl)NC(=O)c2ccccc2C(=O)O)n1
- EC50 [8]: 985 µM
- Activity [2]: inactive
